Calls of active or inactive are those of the source. No cut-off for these calls is given here.
Columns and labels:
CCRF-CEM [1] = assay: Cytotoxicity against human CEM cells after 72 hrs by MTT assay; assay type: functional, cell-based
How it was run: (§1)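 Cells kept in RPMI-1640 with 10% heat-inactivated FCS plus penicillin/streptomycin at 37 °C, 5% CO2. Seeded at 1 × 10^5 cells per well and treated at 0.001–100 µM for 72 h at 37 °C. Viability read by MTT. IC50 was the concentration killing 50% relative to untreated controls, by non-linear regression. Duplicate wells, three independent experiments.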

CCRF-CEM [2] = assay: Induction of apoptosis in human CEM cells at 3.3 uM after 18 hrs by flow cytometry; assay type: functional
How it was run: (§2)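 CEM cells exposed 18 h at 37 °C, then ethanol-fixed, RNase-treated and stained with propidium iodide (final 50 µg/ml). Flow cytometry on 10^4 cells per sample. Dead cells were scored as the population left of the G1/G0 peak, reflecting DNA degradation, and reported as percent.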

Bos taurus [3] = organism: Bos taurus; assay: Inhibition of calf brain beta-tubulin polymerization at 3.3 uM after 30 mins by spectrophotometry
How it was run: (§3)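 Calf brain tubulin (100 µL at 1 mg/ml) was mixed with 400 µL buffer: 0.1 M MES, 1 mM EGTA, 0.5 mM MgCl2, 0.1 mM EDTA, 2.5 M glycerol. Compound or solvent control was added, then GTP to a final 1 mM. OD340 was read at 0 min (baseline) and at 30 min, with assembly at room temperature.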

CCRF-CEM [4] = assay: Cell cycle arrest in human CEM cells assessed as accumulation at G0/G1 phase at 3.3 uM after 18 hrs by flow cytometry; assay type: functional
How it was run: (§4)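 CEM cells grown in RPMI-1640 with 10% heat-inactivated FCS at 37 °C, 5% CO2, exposed to compound for 18 h at 37 °C. Fixed in 70% ethanol 18 h at 4 °C, RNase A (50 µg/ml) 0.5 h at 37 °C, then propidium iodide (final 50 µg/ml) 0.5 h at 4 °C. Flow cytometry on 10^4 cells per sample gave phase distribution.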

CCRF-CEM [5] = assay: Cell cycle arrest in human CEM cells assessed as accumulation at S phase at 3.3 uM after 18 hrs by flow cytometry; assay type: functional; how it was run: as §4
CCRF-CEM [6] = assay: Cell cycle arrest in human CEM cells assessed as accumulation at G2/M phase at 3.3 uM after 18 hrs by flow cytometry; assay type: functional; how it was run: as §4
Bos taurus [7] = organism: Bos taurus; assay: Inhibition of calf brain beta-tubulin polymerization at 10 uM after 30 mins by spectrophotometry; how it was run: as §3
CCRF-CEM [8] = assay: Cell cycle arrest in human CEM cells assessed as accumulation at S phase at 6.4 uM after 18 hrs by flow cytometry; assay type: functional; conditions: in the assay text read “10 uM” for “6.4 uM”; how it was run: as §4
CCRF-CEM [9] = assay: Cell cycle arrest in human CEM cells assessed as accumulation at G2/M phase at 6.4 uM after 18 hrs by flow cytometry; assay type: functional; conditions: in the assay text read “10 uM” for “6.4 uM”; how it was run: as §4
CCRF-CEM [10] = assay: Cell cycle arrest in human CEM cells assessed as accumulation at G0/G1 phase at 6.4 uM after 18 hrs by flow cytometry; assay type: functional; conditions: in the assay text read “10 uM” for “6.4 uM”; how it was run: as §4
CCRF-CEM [11] = assay: Induction of apoptosis in human CEM cells at 6.4 uM after 18 hrs by flow cytometry; assay type: functional; conditions: in the assay text read “10 uM” for “6.4 uM”; how it was run: as §2
Bel-7402 = assay: Cytotoxicity against human Bel7402 cells after 72 hrs by MTT assay; assay type: functional, cell-based; conditions: Bel-7402, 72 h; how it was run: as §1
CCRF-CEM [12] = assay: Cell cycle arrest in human CEM cells assessed as accumulation at G2/M phase at 10 uM after 18 hrs by flow cytometry; assay type: functional; conditions: in the assay text read “6.4 uM” for “10 uM”; how it was run: as §4
DU-145 = assay: Cytotoxicity against human DU145 cells after 72 hrs by MTT assay; assay type: functional, cell-based; conditions: DU-145, 72 h; how it was run: as §1
MIA PaCa-2 = assay: Cytotoxicity against human MIAPaCa2 cells after 72 hrs by MTT assay; assay type: functional, cell-based; conditions: MIA PaCa-2, 72 h; how it was run: as §1
LoVo = assay: Cytotoxicity against human LoVo cells after 72 hrs by MTT assay; assay type: functional, cell-based; how it was run: as §1
CCRF-CEM [13] = assay: Cytotoxicity against human CEM cells after 24 hrs by MTT assay; assay type: functional, cell-based
How it was run: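 CEM cells treated at a range of concentrations for 24 h. Cell death measured by MTT.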

CCRF-CEM [14] = assay: Cell cycle arrest in human CEM cells assessed as accumulation at S phase at 10 uM after 18 hrs by flow cytometry; assay type: functional; conditions: in the assay text read “6.4 uM” for “10 uM”; how it was run: as §4
CCRF-CEM [15] = assay: Induction of apoptosis in human CEM cells at 10 uM after 18 hrs by flow cytometry; assay type: functional; conditions: in the assay text read “6.4 uM” for “10 uM”; how it was run: as §2
Bos taurus [16] = organism: Bos taurus; assay: Inhibition of calf brain beta-tubulin polymerization at 6.4 uM after 30 mins by spectrophotometry; how it was run: as §3
Daudi = assay: Cytotoxicity against human Daudi cells after 72 hrs by MTT assay; assay type: functional, cell-based; how it was run: as §1
PC-3 = assay: Cytotoxicity against human PC3 cells after 72 hrs by MTT assay; assay type: functional, cell-based; conditions: PC-3, 72 h; how it was run: as §1
[17] = Cytotoxicity against human DND1A cells after 72 hrs by MTT assay; assay type: functional, cell-based; how it was run: as §1
MCF7 = assay: Cytotoxicity against human MCF7 cells after 72 hrs by MTT assay; assay type: functional, cell-based; conditions: MCF7, 72 h; how it was run: as §1
CCRF-CEM [18] = assay: Cell cycle arrest in human CEM cells assessed as accumulation at G0/G1 phase at 10 uM after 18 hrs by flow cytometry; assay type: functional; conditions: in the assay text read “6.4 uM” for “10 uM”; how it was run: as §4
CCRF-CEM [19] = assay: Cell cycle arrest in human CEM cells assessed as accumulation at S phase at 3.2 uM after 18 hrs by flow cytometry; assay type: functional; how it was run: as §4
CCRF-CEM [20] = assay: Induction of apoptosis in human CEM cells at 3.2 uM after 18 hrs by flow cytometry; assay type: functional; how it was run: as §2
CCRF-CEM [21] = assay: Cell cycle arrest in human CEM cells assessed as accumulation at G2/M phase at 3.2 uM after 18 hrs by flow cytometry; assay type: functional; how it was run: as §4
CCRF-CEM [22] = assay: Cell cycle arrest in human CEM cells assessed as accumulation at G0/G1 phase at 3.2 uM after 18 hrs by flow cytometry; assay type: functional; how it was run: as §4

For CC(Br)C(=O)Nc1cccc(NC(=O)NC(=O)CCCl)c1 (centres undefined), the IC50 (CCRF-CEM [1]) was 2050 nM.
For CC(Br)C(=O)Nc1cccc(NC(=O)NCCCl)c1 (centres undefined), the IC50 (CCRF-CEM [1]) was 22700 nM.
In the case of O=C(CBr)Nc1cccc(NC(=O)Nc2ccccc2)c1, the IC50 (CCRF-CEM [1]) is reported as 860 nM.
CC(Br)C(=O)Nc1cccc(NC(=O)NC=O)c1 (centres undefined) showed an IC50 (CCRF-CEM [1]) of 10200 nM.
In the case of COc1cc(NC(=O)Nc2cccc(NC(=O)CBr)c2)cc(OC)c1OC, the IC50 (CCRF-CEM [1]) is reported as 1000 nM.
CC(=O)NC(=O)Nc1cccc(NC(=O)CBr)c1 showed an IC50 (CCRF-CEM [1]) of 3200 nM.
Work on CC(Br)C(=O)NC(=O)Nc1cccc(NC(=O)C(C)Br)c1 (centres undefined) yielded an IC50 (CCRF-CEM [1]) of 1340 nM.
For O=CNC(=O)Nc1cccc(NC(=O)CBr)c1, the IC50 (CCRF-CEM [1]) was 850 nM, the Activity (CCRF-CEM [2]) was 52.6% and the inhibition (Bos taurus [3]) was “inactive”. The Activity (CCRF-CEM [4]) was 33.5%, the Activity (CCRF-CEM [5]) was 12.9% and the Activity (CCRF-CEM [6]) was 2%.
With O=C(CI)Nc1cccc(NC(=O)NCCCl)c1 the IC50 (CCRF-CEM [1]) was 100 nM, the inhibition (Bos taurus [7]) was “inactive” and the Activity (CCRF-CEM [8]) was 30.1%. The Activity (CCRF-CEM [9]) was 2.6%, the Activity (CCRF-CEM [10]) was 34.1% and the Activity (CCRF-CEM [11]) was 33.2%.
With NC(=O)NC(=O)c1cccc(NC(=O)CBr)c1 the IC50 (CCRF-CEM [1]) was 725 nM.
Work on COc1cc(NC(=O)Nc2cccc(NC(=O)C(C)Br)c2)cc(OC)c1OC (centres undefined) yielded an IC50 (CCRF-CEM [1]) of 3990 nM.
Compound O=C(CCCl)NC(=O)Nc1cccc(NC(=O)CBr)c1 has an IC50 (CCRF-CEM [1]) of 1900 nM.
O=C(CBr)NC(=O)Nc1cccc(NC(=O)CBr)c1 gave an IC50 (Bel-7402) of 4070 nM, an Activity (CCRF-CEM [12]) of 13.2% and an IC50 (CCRF-CEM [1]) of 560 nM. It also gave an IC50 (DU-145) of 1280 nM, an IC50 (MIA PaCa-2) of 2810 nM and an IC50 (LoVo) of 1990 nM. For the same compound, the Activity (CCRF-CEM [13]) was “Dose-dependent effect”, the Activity (CCRF-CEM [14]) was 13.7% and the Activity (CCRF-CEM [15]) was 24.8%. The inhibition (Bos taurus [16]) was “inactive”, the IC50 (Daudi) was 380 nM and the IC50 (PC-3) was over 100000 nM. It also gave an IC50 [17] of 510 nM, an IC50 (MCF7) of 590 nM and an Activity (CCRF-CEM [18]) of 48.3%.
CC(=O)NC(=O)Nc1cccc(NC(=O)C(C)Br)c1 (centres undefined) gave an IC50 (CCRF-CEM [1]) of 10600 nM.
For O=C(CBr)Nc1cccc(NC(=O)NCCCl)c1, the IC50 (CCRF-CEM [1]) was 770 nM.
Compound CC(Br)C(=O)Nc1cccc(C(=O)NC(N)=O)c1 (centres undefined) has an IC50 (CCRF-CEM [1]) of 1470 nM, an Activity (CCRF-CEM [19]) of 25.3% and an Activity (CCRF-CEM [20]) of 9.5%. It also gave an Activity (CCRF-CEM [21]) of 63.2% and an Activity (CCRF-CEM [22]) of 2%.
